The text below walks through data of ChEMBL document CHEMBL1157063, “Gymnochromes E and F, cytotoxic phenanthroperylenequinones from a deep-water crinoid, Holopus rangii” (J Nat Prod, 2010).

≈ marks a conversion by molar mass, not a printed value. Calls of active or inactive are those of the source. No cut-off for these calls is given here.

The test system of one assay is Candida albicans. The assay can be described thus: Antifungal activity against Candida albicans after 18 hrs by microdilution broth method. Type of assay: functional, organism-based. The gist of the method: (§1)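 Reference strains: S. aureus ATCC 29213, methicillin-resistant S. aureus ATCC 700787, P. aeruginosa ATCC 27853 and C. albicans ATCC 44506. Method as previously described elsewhere.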
(Dilution methods test growth across graded concentrations, often in twofold steps.)

Assay [1] concerns PANC-1. The assay can be described thus: Cytotoxicity against human PANC1 cells at 6.4 uM after 48 hrs by MTT assay. Type of assay: functional, cell-based.
In assay [2] the test system is NCI/ADR-RES. The assay can be described thus: Cytotoxicity against human NCI/ADR-RES cells after 48 hrs by MTT assay. Type of assay: functional, cell-based. The gist of the method: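 NCI/ADR-RES (formerly MCF-7/ADR) is a multidrug-resistant human ovarian carcinoma line from the NCI-Frederick tumor/cell line repository. It was scored for inhibition of proliferation using a previously described protocol. Each sample was run at least three times to derive the final IC50.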

Assay [3] deals with DLD-1. The assay can be described thus: Cytotoxicity against human DLD1 cells at 6.4 uM after 48 hrs by MTT assay. The assay is classed as functional, cell-based. (Tetrazolium assays rely on reduction of a dye to a coloured formazan, in cell work by metabolically active cells.)
The subject of assay [4] is NCI/ADR-RES. The assay can be described thus: Cytotoxicity against human NCI/ADR-RES cells at 5.2 uM after 48 hrs by MTT assay. The assay is classed as functional, cell-based.
In assay [5] the test system is PANC-1. The assay can be described thus: Cytotoxicity against human PANC1 cells at 5.2 uM after 48 hrs by MTT assay. Type of assay: functional, cell-based.
Assay [6] concerns DLD-1. The assay can be described thus: Cytotoxicity against human DLD1 cells at 5.2 uM after 48 hrs by MTT assay. The assay is classed as functional, cell-based.
A further assay has as its target Histone deacetylase 1 (Homo sapiens, UniProt Q13547). The assay can be described thus: Inhibition of human HDAC1 assessed as [3H]acetate release after 90 mins by scintillation counting.
Assay [7] deals with Induced myeloid leukemia cell differentiation protein Mcl-1 (Homo sapiens, UniProt Q07820). The assay can be described thus: Inhibition of MCL1 binding to Bak by FRET assay.
Induced myeloid leukemia cell differentiation protein Mcl-1, sequence (Q07820 whole entry): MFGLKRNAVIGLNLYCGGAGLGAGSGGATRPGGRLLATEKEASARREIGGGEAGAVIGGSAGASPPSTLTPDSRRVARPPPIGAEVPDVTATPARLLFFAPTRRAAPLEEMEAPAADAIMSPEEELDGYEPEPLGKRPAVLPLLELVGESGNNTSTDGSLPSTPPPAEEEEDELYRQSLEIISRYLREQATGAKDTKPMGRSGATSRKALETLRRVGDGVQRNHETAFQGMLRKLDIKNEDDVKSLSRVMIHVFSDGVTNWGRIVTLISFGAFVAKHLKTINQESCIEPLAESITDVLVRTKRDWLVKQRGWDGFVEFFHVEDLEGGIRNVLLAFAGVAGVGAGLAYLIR
Assay [8] relates to Staphylococcus aureus. The assay can be described thus: Antibacterial activity against Staphylococcus aureus after 18 hrs by microdilution broth method. Type of assay: functional. Put shortly:
as §1

The subject of assay [9] is Staphylococcus aureus. The assay can be described thus: Antibacterial activity against methicillin-resistant Staphylococcus aureus after 18 hrs by microdilution broth method. Type of assay: functional. Put shortly:
as §1

Another assay has as its system Pseudomonas aeruginosa. The assay can be described thus: Antibacterial activity against Pseudomonas aeruginosa after 18 hrs by microdilution broth method. Type of assay: functional, organism-based. The gist of the method:
as §1

Histone deacetylase 1, sequence (Q13547 whole entry): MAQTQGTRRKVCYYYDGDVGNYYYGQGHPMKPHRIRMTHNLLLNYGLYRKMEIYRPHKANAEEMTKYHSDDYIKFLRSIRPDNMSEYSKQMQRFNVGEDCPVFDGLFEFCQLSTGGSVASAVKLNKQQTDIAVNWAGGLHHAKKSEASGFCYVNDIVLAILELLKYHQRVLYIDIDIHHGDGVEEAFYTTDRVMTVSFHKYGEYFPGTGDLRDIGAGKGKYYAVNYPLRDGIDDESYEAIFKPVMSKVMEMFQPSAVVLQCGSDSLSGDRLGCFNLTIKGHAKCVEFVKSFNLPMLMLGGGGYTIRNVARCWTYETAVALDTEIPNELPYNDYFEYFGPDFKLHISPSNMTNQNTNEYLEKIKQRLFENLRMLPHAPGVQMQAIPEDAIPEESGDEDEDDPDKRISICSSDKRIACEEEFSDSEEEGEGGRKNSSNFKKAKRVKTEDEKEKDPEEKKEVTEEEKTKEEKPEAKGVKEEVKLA

For `O=C(O)c1cc(O)c2c(c1)C(=O)c1cc(O)cc(O)c1C2=O`, the outcome in the assay with Candida albicans, in the assay with PANC-1 [1], in the assay with NCI/ADR-RES [2], in the assay on DLD-1 [3], in the assay on NCI/ADR-RES [4] and in the assay on PANC-1 [5] was inactive. In addition, the result (with DLD-1 [6]; at Histone deacetylase 1; in assay [7]; in the assay with Staphylococcus aureus [8]; with Staphylococcus aureus [9]; in the assay on Pseudomonas aeruginosa) was inactive.
The IC50 is the concentration that inhibits the measured activity by half. A word on the MIC: it is the lowest concentration found to suppress growth. On to `CCC[C@@H](O)Cc1c(Br)c(O)c2c(=O)c3c(O)c(Br)c(O)c4c5c(O)c(Br)c(O)c6c(=O)c7c(O)c(Br)c(C[C@H](O)CCC)c8c1c2c(c34)c(c65)c78` [GYMNOCHROME F], for which the outcome in the assay on Candida albicans, with NCI/ADR-RES [4], with PANC-1 [5], in the assay with DLD-1 [6] and in the assay with Pseudomonas aeruginosa was inactive. The compound further displayed a 50% inhibitory concentration (IC50) in [7] of 3.3 µM. Besides, the MIC against Staphylococcus aureus [8] and in the assay on Staphylococcus aureus [9] was 12.5 µg/mL (≈ 13 µM) in each case.
As to `CCC[C@@H](O)Cc1c(Br)c(O)c2c(=O)c3c(O)cc(O)c4c5c(O)cc(O)c6c(=O)c7c(O)c(Br)c(C[C@H](C)O)c8c1c2c(c34)c(c65)c78` [GYMNOCHROME E], the result in the assay with Candida albicans, in the assay on PANC-1 [1], in the assay on DLD-1 [3] and in the assay on Pseudomonas aeruginosa was inactive. For the same compound, the figures for the IC50 in the assay with NCI/ADR-RES [2] and on Histone deacetylase 1 were 3.5 µM and 10.9 µM, respectively. Also, the minimum inhibitory concentration (MIC) in the assay with Staphylococcus aureus [8] and with Staphylococcus aureus [9] was 25 µg/mL (≈ 32.1 µM) throughout.
Take `O=C(O)c1cc(O)c2c(c1)C(=O)c1cc(O)c(Br)c(O)c1C2=O`: the result with Candida albicans, in the assay with PANC-1 [1], in the assay with NCI/ADR-RES [2], in the assay on DLD-1 [3], with NCI/ADR-RES [4] and in the assay on PANC-1 [5] was inactive. Further, the result (with DLD-1 [6]; at Histone deacetylase 1; in assay [7]; in the assay with Staphylococcus aureus [8]; in the assay with Staphylococcus aureus [9]; in the assay with Pseudomonas aeruginosa) was inactive.
